From paper PMC7540576 (Chembiochem, 2020)
Non-standard residues stand in square brackets, D forms with d. Residues, ends and D or L forms follow the SMILES beside them. *: point of attachment. Orn(α-tetramethylguanidino) = CN(C)C(=N[C@@H](CCCN)C(=O)*)N(C)C

How the values were obtained:
S. aureus DSM 6247 [1] = test: Antimicrobial activity; type: cell-based, Staphylococcus aureus DSM 6247; conditions: broth micro dilution, 25 % MHB2, 7.5×10^6 cfu/mL, 37 °C, 20±2 h, triplicates
Method in brief: (§1)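 Broth microdilution in 25% MHB2. Aqueous peptide stock (3 g/L) serially twofold diluted from 128 µg/mL in eight steps. Overnight 25% MHB2 cultures were diluted 30-fold, grown 4 h (37 °C, 200 rpm), and adjusted by McFarland to give a final 7.5×10^6 cfu/mL. Plates were incubated 20±2 h at 37 °C and OD595 read. MIC was the lowest concentration preventing visible growth. Triplicates.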

P. aeruginosa ATCC 27853 = test: Antimicrobial activity; type: cell-based, Pseudomonas aeruginosa DSM 1117 / ATCC 27853; conditions: broth micro dilution, 25 % MHB2, 7.5×10^6 cfu/mL, 37 °C, 20±2 h, triplicates
Method in brief: as §1

A. baumannii ATCC 15308 = test: Antimicrobial activity; type: cell-based, Acinetobacter baumannii DSM 30008 / ATCC 15308; conditions: for MIC: broth micro dilution, 25 % MHB2, 7.5×10^6 cfu/mL, 37 °C, 20±2 h, triplicates
Method in brief: as §1

K. pneumoniae ATCC 10031 [2] = test: Antimicrobial activity; type: cell-based, Klebsiella pneumoniae DSM 681 / ATCC 10031; conditions: broth micro dilution, 25 % MHB2, 7.5×10^6 cfu/mL, 37 °C, 20±2 h, triplicates
Method in brief: as §1

E. coli BW25113 [3] = test: Antimicrobial activity; type: cell-based, Escherichia coli BW25113; conditions: broth micro dilution, 25 % MHB2, 7.5×10^6 cfu/mL, 37 °C, 20±2 h, triplicates
Method in brief: as §1

[4] = system: ribosome of S. aureus DSM 6247; test: Fluorescence polarization assay, 70S ribosome of S. aureus; type: binding, Staphylococcus aureus DSM 6247; conditions: S. aureus ribosome versus E. coli ribosome
Method in brief: (§2)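 70S ribosomes came from log-phase cultures (OD600 ~1): bead-mill lysis in HEPES buffer pH 7.6, DNase I/meropenem, clarification, then 165000 g for 17 h. Concentration by A260 (1 AU = 28 pmol/mL). In casein-blocked wells, ribosomes were twofold diluted in 23 steps (12 µmol/L–2.9 pmol/L) with Cf-labeled peptide added at 40 nmol/L, then incubated 90 min at 28 °C in the dark. Polarization read at ex485/em535. K_d came from a variable-slope dose-response fit of ≥2 triplicate experiments on different days.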

[5] = system: A. baumannii ATCC 15308 ribosomes; test: Fluorescence polarization assay, 70S ribosome of A. baumannii; type: binding, Acinetobacter baumannii DSM 30008 / ATCC 15308; conditions: RF1 added at equimolar quantities to the A. baumannii ribosome preparation
Method in brief: as §2

S. aureus DSM 6247 [6] = test: Bacterial uptake, peptide quantified by LC-MS; type: cell-based, Staphylococcus aureus DSM 6247; conditions: ∼7.5×10^9 cells/mL, 30 min, relative to cell-free medium, LC-MS MRM (Figure S3)
Method in brief: (§3)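 Cultures in 25% MHB2 were grown 4.0±0.25 h after 30-fold dilution, sized by OD600 (1.0 = 1.2×10^9 cfu/mL), pelleted and resuspended to 1.5×10^10 or 1.5×10^9 cfu/mL. Each was mixed 1:1 with medium containing 16 µg/mL peptide and shaken 30 min at 37 °C, with viable counts plated. Peptide in the supernatant (pellets also quantified) was measured by SPE then RP-HPLC-ESI-MS/MS MRM against a cell-free 8 µg/mL control and an on-plate calibration. Uptake was taken as the difference. Triplicate, repeated another day.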

E. coli BL21AI = E. coli BL21AI incubated with 4 mg/L peptide; cited from earlier work
[7] = system: Gram‐negatives (E. coli, K. pneumoniae, A. baumannii, P. aeruginosa); test: Bacterial uptake, values stated for the Gram-negatives together; type: cell-based; conditions: 30 min
Method in brief: as §3

E. coli BW25113 [8] = test: Bacterial uptake, peptide quantified by LC-MS; type: cell-based, Escherichia coli BW25113; conditions: high cell counts, 30 min
Method in brief: as §3

K. pneumoniae ATCC 10031 [9] = test: Bacterial uptake, peptide quantified by LC-MS; type: cell-based, Klebsiella pneumoniae DSM 681 / ATCC 10031; conditions: high cell counts, 30 min
Method in brief: as §3

[10] = calculated from reduced quantity in supernatant

Which MIC (S. aureus DSM 6247 [1]) does the source give for `CC[C@H](C)[C@H](NC(=O)[C@H](Cc1ccc(O)cc1)NC(=O)[C@@H](NC(=O)[C@@H]1CCCN1C(=O)[C@H](CCCNC(=N)N)NC(=O)[C@H](CC(N)=O)NC(=O)[C@H](CC(N)=O)NC(=O)[C@H](CCCN)N=C(N(C)C)N(C)C)C(C)C)C(=O)N1CCC[C@H]1C(=O)N[C@@H](CCCNC(=N)N)C(=O)N1CCC[C@H]1C(=O)N[C@@H](CCCNC(=N)N)C(=O)N1CCC[C@H]1C(=O)N1CCC[C@H]1C(=O)N[C@@H](Cc1c[nH]cn1)C(=O)N1CCC[C@H]1C(=O)N[C@@H](CCCNC(=N)N)C(=O)N[C@@H](CC(C)C)C(=O)O` [Api137] ({Orn(α-tetramethylguanidino)}-NNRPVYIPRPRPPHPRL-OH) here?
The MIC was >128 (>56) mg/L.

And the MIC (P. aeruginosa ATCC 27853)?
The MIC was >128 (>56) mg/L.

What about the “MIC, fold difference E. coli versus A. baumannii” value (A. baumannii ATCC 15308; MIC 4 μg/mL for E. coli and 128 μg/mL for A. baumannii) of the same compound?
Its value is 32 fold.

What about the MIC (A. baumannii ATCC 15308) of the same compound?
Its MIC is 128 (56) mg/L.

What about the MIC (K. pneumoniae ATCC 10031 [2]) of the same compound?
The MIC was 2 (0.9) mg/L.

What about the MIC (E. coli BW25113 [3]) of the same compound?
The MIC was 4 (1.8) mg/L.

And the “K d, fold higher than for E. coli” value [4]?
Its value is 34 fold.

What about the “Effect of recombinant E. coli RF1 on K d” value [5] of the same compound?
Its value is “did not affect”.

With `CC[C@H](C)[C@H](NC(=O)[C@@H](CCCNC(=N)N)NC(=O)[C@H](CCCNC(=N)N)NC(=O)[C@@H]1CCCN1C(=O)[C@@H]1CCCN1C(=O)[C@H](CCCNC(=N)N)NC(=O)[C@@H]1CCCN1C(=O)[C@H](CCCNC(=N)N)NC(=O)[C@@H]1CCCN1C(=O)[C@H](CC(C)C)NC(=O)[C@H](Cc1ccc(O)cc1)NC(=O)[C@@H]1CCCN1C(=O)[C@@H]1CCCN1C(=O)[C@H](CCCCN)NC(=O)[C@H](CC(=O)O)NC(=O)[C@@H](N)C(C)C)C(=O)N[C@@H](Cc1ccc(O)cc1)C(=O)N[C@@H](CC(N)=O)C(=O)N[C@H](CCCNC(=N)N)C(N)=O` [Onc112] (H-VDKPPYLPRPRPPR[dR]IYN[dR]-NH2) as the compound, how does the MIC (S. aureus DSM 6247 [1]) read?
Its MIC is 64 (26.8) mg/L.

And the MIC (P. aeruginosa ATCC 27853)?
Its MIC is 64 (26.8) mg/L.

What about the “Total quantities determined in supernatants and pellets” value (S. aureus DSM 6247 [6]) of the same compound?
Its value is “around 110%”.

And the MIC (A. baumannii ATCC 15308)?
Its MIC is 32 (13.4) mg/L.

And the Peptide per cell (E. coli BL21AI)?
The Peptide per cell was 0.2 fg/cell.

What about the MIC (K. pneumoniae ATCC 10031 [2]) of the same compound?
Its MIC is 2 (0.8) mg/L.

And the MIC (E. coli BW25113 [3])?
Its MIC is 8 (3.4) mg/L.

And the “Relative peptide quantity in culture supernatants” value ([7]; high cell counts ∼7.5×10^9 cells/mL, typical value, except for E. coli)?
Its value is “around 75%”.

What about the Uptake rates ([7]; low cell counts, Gram-negatives) of the same compound?
Its Uptake rates is “below 20%”.

What about the “Peptide per single cell, on average” value (E. coli BW25113 [8]) of the same compound?
Its value is 0.5 fg.

What about the “Uptake (peptide amount)” value (E. coli BW25113 [8]) of the same compound?
The value was 352 ng.

What about the Uptake rate (E. coli BW25113 [8]; [10]) of the same compound?
Its Uptake rate is ~44%.

What about the “Peptide per single cell, on average” value (K. pneumoniae ATCC 10031 [9]) of the same compound?
Its value is 0.3 fg.

What about the “Uptake (peptide amount)” value (K. pneumoniae ATCC 10031 [9]) of the same compound?
Its value is 208 ng.

What about the Uptake rate (K. pneumoniae ATCC 10031 [9]; [10]) of the same compound?
The Uptake rate was ~25%.
